In test [1] the target is T1, Pituitary adenylate cyclase-activating polypeptide type I receptor (Homo sapiens, UniProt P41586). As to the kind of experiment: Agonist activity at human recombinant PAC1 receptor expressed in CHO cells assessed as PACAP38-induced calcium mobilization by FLIPR assay. The format is functional, cell-based. The method, boiled down:
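CHO cells stably expressing recombinant human PAC1, plated 24 h before assay, loaded with fluo-4 AM for 60 min at 37 °C in the dark, then rinsed into HBSS for 15 min at 37 °C. EC50 and efficacy came from nonlinear regression; 4-10 independent assays in duplicate.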
Background: Calcium assays in cells follow changes in intracellular calcium, usually with a dye or a luminescent sensor.
Target sequence in this assay (P41586 whole entry): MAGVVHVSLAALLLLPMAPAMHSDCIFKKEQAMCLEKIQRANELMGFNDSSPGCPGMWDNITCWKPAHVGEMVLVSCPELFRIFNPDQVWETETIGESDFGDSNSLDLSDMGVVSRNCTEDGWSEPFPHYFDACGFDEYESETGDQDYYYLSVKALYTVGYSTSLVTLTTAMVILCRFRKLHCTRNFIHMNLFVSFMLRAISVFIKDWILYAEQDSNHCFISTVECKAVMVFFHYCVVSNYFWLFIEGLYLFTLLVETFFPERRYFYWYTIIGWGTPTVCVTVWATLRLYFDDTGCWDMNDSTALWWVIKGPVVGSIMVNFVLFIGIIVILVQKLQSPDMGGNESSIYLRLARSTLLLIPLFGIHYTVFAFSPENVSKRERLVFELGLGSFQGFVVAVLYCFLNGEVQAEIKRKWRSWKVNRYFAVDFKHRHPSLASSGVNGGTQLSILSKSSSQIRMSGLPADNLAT

In test [2] the target is T1, Pituitary adenylate cyclase-activating polypeptide type I receptor. Nature of the test: Displacement of [125I]Ac-PACAP27 from human recombinant PAC1 receptor expressed in CHO cells by gamma- counter. The format is cell-based. In general terms: Displacement assays read how much labelled ligand stays bound in the presence of the test substance.
Target sequence in this assay (P41586 whole entry): as above
The target is the same in test [3]. Nature of the test: Agonist activity at human recombinant PAC1 receptor expressed in CHO cells assessed as PACAP38-induced calcium mobilization by FLIPR assay relative to PACAP38. Format: functional, cell-based. The essentials:
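CHO cells stably expressing recombinant human PAC1, plated 24 h before assay, loaded with fluo-4 AM for 60 min at 37 °C in the dark, then rinsed into HBSS for 15 min at 37 °C. Peptide was added 18 s into a 150 s read (ex 480/em 525 nm), at final concentrations of 1 × 10-12 to 1 × 10^-5 M. Response was normalised to 1 × 10^-5 M PACAP38 on each plate. EC50 and efficacy came from nonlinear regression; 4-10 independent assays in duplicate.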
Target sequence in this assay (P41586 21-468 limits assumed): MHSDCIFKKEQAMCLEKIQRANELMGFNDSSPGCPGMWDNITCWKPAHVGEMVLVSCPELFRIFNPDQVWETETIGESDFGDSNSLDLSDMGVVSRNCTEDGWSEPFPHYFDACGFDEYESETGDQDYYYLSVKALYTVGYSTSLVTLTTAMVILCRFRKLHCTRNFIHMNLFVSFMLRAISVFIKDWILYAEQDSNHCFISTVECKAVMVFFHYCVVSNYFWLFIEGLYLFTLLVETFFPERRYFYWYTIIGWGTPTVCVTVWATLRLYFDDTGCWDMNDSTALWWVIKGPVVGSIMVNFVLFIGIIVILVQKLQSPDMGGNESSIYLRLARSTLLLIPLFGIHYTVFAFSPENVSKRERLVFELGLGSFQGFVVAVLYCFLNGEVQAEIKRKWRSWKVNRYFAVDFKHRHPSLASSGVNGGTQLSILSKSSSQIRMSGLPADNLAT

For orientation: EC50 means the concentration that produces a half-maximal response. In general, IC50 refers to the concentration needed to halve the response being measured. Usually Emax stands for the size of the effect at its maximum, as opposed to the concentration needed.

Take `CC[C@H](C)[C@H](NC(=O)CNC(=O)[C@H](CC(=O)O)NC(=O)[C@H](CO)NC(=O)[C@@H](N)Cc1cncn1C)C(=O)N[C@@H](Cc1ccccc1)C(=O)N[C@H](C(=O)N[C@@H](CC(=O)O)C(=O)N[C@@H](CO)C(=O)N[C@@H](Cc1ccc(O)cc1)C(=O)N[C@@H](CO)C(=O)N[C@@H](CCCN=C(N)N)C(=O)N[C@@H](Cc1ccc(O)cc1)C(=O)N[C@@H](CCCN=C(N)N)C(=O)N[C@@H](CCCCN)C(=O)N[C@@H](CCC(N)=O)C(=O)N[C@@H](CCSC)C(=O)N[C@@H](C)C(=O)N[C@H](C(=O)N[C@@H](CCCCN)C(=O)N[C@@H](CCCCN)C(=O)N[C@@H](Cc1ccc(O)cc1)C(=O)N[C@@H](CC(C)C)C(=O)N[C@@H](C)C(=O)N[C@@H](C)C(=O)N[C@H](C(=O)N[C@@H](CC(C)C)C(=O)NCC(=O)N[C@@H](CCCCN)C(=O)N[C@@H](CCCN=C(N)N)C(=O)N[C@@H](Cc1ccc(O)cc1)C(=O)N[C@@H](CCCCN)C(=O)N[C@@H](CCC(N)=O)C(=O)N[C@@H](CCCN=C(N)N)C(=O)N[C@H](C(=O)N[C@@H](CCCCN)C(=O)N[C@@H](CC(N)=O)C(=O)N[C@@H](CCCCN)C(N)=O)C(C)C)C(C)C)C(C)C)[C@@H](C)O`: the EC50 in test [1] was 2.4 nM. Moreover, the IC50 in test [2] stood at 7.5 nM.

As for `CC[C@H](C)[C@H](NC(=O)CNC(=O)[C@H](CC(=O)O)NC(=O)[C@H](CO)NC(=O)[C@@H](N)Cc1cn(C)cn1)C(=O)N[C@@H](Cc1ccccc1)C(=O)N[C@H](C(=O)N[C@@H](CC(=O)O)C(=O)N[C@@H](CO)C(=O)N[C@@H](Cc1ccc(O)cc1)C(=O)N[C@@H](CO)C(=O)N[C@@H](CCCN=C(N)N)C(=O)N[C@@H](Cc1ccc(O)cc1)C(=O)N[C@@H](CCCN=C(N)N)C(=O)N[C@@H](CCCCN)C(=O)N[C@@H](CCC(N)=O)C(=O)N[C@@H](CCSC)C(=O)N[C@@H](C)C(=O)N[C@H](C(=O)N[C@@H](CCCCN)C(=O)N[C@@H](CCCCN)C(=O)N[C@@H](Cc1ccc(O)cc1)C(=O)N[C@@H](CC(C)C)C(=O)N[C@@H](C)C(=O)N[C@@H](C)C(=O)N[C@H](C(=O)N[C@@H](CC(C)C)C(=O)NCC(=O)N[C@@H](CCCCN)C(=O)N[C@@H](CCCN=C(N)N)C(=O)N[C@@H](Cc1ccc(O)cc1)C(=O)N[C@@H](CCCCN)C(=O)N[C@@H](CCC(N)=O)C(=O)N[C@@H](CCCN=C(N)N)C(=O)N[C@H](C(=O)N[C@@H](CCCCN)C(=O)N[C@@H](CC(N)=O)C(=O)N[C@@H](CCCCN)C(N)=O)C(C)C)C(C)C)C(C)C)[C@@H](C)O`, the EC50 in test [1] is 37.6 nM. Moreover, the half-maximal inhibitory concentration (IC50) in test [2] came out at 11.3 nM.

With `CC[C@H](C)[C@H](NC(=O)CNC(=O)[C@H](CC(=O)O)NC(=O)[C@H](CO)NC(=O)[C@@H](N)Cc1cn(C)cn1)C(=O)N[C@@H](Cc1ccccc1)C(=O)N[C@H](C(=O)N[C@@H](CC(=O)O)C(=O)N[C@@H](CO)C(=O)N[C@@H](Cc1ccc(O)cc1)C(=O)N[C@@H](CO)C(=O)N[C@@H](CCCN=C(N)N)C(=O)N[C@@H](Cc1ccc(O)cc1)C(=O)N[C@@H](CCCN=C(N)N)C(=O)N[C@@H](CCCCN)C(=O)N[C@@H](CCC(N)=O)C(=O)N[C@@H](CCSC)C(=O)N[C@@H](C)C(=O)N[C@H](C(=O)N[C@@H](CCCCN)C(=O)N[C@@H](CCCCN)C(=O)N[C@@H](Cc1ccc(O)cc1)C(=O)N[C@@H](CC(C)C)C(=O)N[C@@H](C)C(=O)N[C@@H](C)C(=O)N[C@H](C(=O)N[C@@H](CC(C)C)C(N)=O)C(C)C)C(C)C)[C@@H](C)O`, the EC50 in test [1] was determined as 389 nM. Also, the IC50 in test [2] worked out at 21.6 nM.

`CC[C@H](C)[C@H](NC(=O)CNC(=O)[C@H](CC(=O)O)NC(=O)[C@H](CO)NC(=O)[C@@H](N)Cc1cn(C)cn1)C(=O)N[C@@H](Cc1ccccc1)C(=O)N[C@H](C(=O)N[C@@H](CC(=O)O)C(=O)N[C@@H](CO)C(=O)N[C@@H](Cc1ccc(O)cc1)C(=O)N[C@@H](CO)C(=O)N[C@@H](CCCNC(=N)N)C(=O)N[C@@H](Cc1ccc(O)cc1)C(=O)N[C@@H](CCCNC(=N)N)C(=O)N[C@@H](CCCCN)C(=O)N[C@@H](CCC(N)=O)C(=O)N[C@@H](CCSC)C(=O)N[C@@H](C)C(=O)N[C@H](C(=O)N[C@@H](CCCCN)C(=O)N[C@@H](CCCCN)C(=O)N[C@@H](Cc1ccc(O)cc1)C(=O)N[C@@H](CC(C)C)C(=O)N[C@@H](C)C(=O)N[C@@H](C)C(=O)N[C@H](C(=O)N[C@@H](CC(C)C)C(=O)NCC(=O)N[C@@H](CCCCN)C(=O)N[C@@H](CCCNC(=N)N)C(=O)N[C@@H](Cc1ccc(O)cc1)C(=O)N[C@@H](CCCCN)C(=O)N[C@@H](CCC(N)=O)C(=O)N[C@@H](CCCNC(=N)N)C(=O)N[C@H](C(=O)N[C@@H](CCCCN)C(=O)N[C@@H](CC(N)=O)C(=O)N[C@@H](CCCCN)C(N)=O)C(C)C)C(C)C)C(C)C)[C@@H](C)O`: in test [3], the maximal response (Emax) worked out at 18.2%.

Regarding `CC[C@H](C)[C@H](NC(=O)CNC(=O)[C@H](CC(=O)O)NC(=O)[C@H](CO)NC(=O)[C@@H](N)Cc1cn(C)cn1)C(=O)N[C@@H](Cc1ccccc1)C(=O)N[C@H](C(=O)N[C@@H](CC(=O)O)C(=O)N[C@@H](CO)C(=O)N[C@@H](Cc1ccc(O)cc1)C(=O)N[C@@H](CO)C(=O)N[C@@H](CCCNC(=N)N)C(=O)N[C@@H](Cc1ccc(O)cc1)C(=O)N[C@@H](CCCNC(=N)N)C(=O)N[C@@H](CCCCN)C(=O)N[C@@H](CCC(N)=O)C(=O)N[C@@H](CCSC)C(=O)N[C@@H](C)C(=O)N[C@H](C(=O)N[C@@H](CCCCN)C(=O)N[C@@H](CCCCN)C(=O)N[C@@H](Cc1ccc(O)cc1)C(=O)N[C@@H](CC(C)C)C(=O)N[C@@H](C)C(=O)N[C@@H](C)C(=O)N[C@H](C(=O)N[C@@H](CC(C)C)C(N)=O)C(C)C)C(C)C)[C@@H](C)O`, the Emax in test [3] is 31.9%.

Consider `CC[C@H](C)[C@H](NC(=O)CNC(=O)[C@H](CC(=O)O)NC(=O)[C@H](CO)NC(=O)[C@@H](N)Cc1cnc[nH]1)C(=O)N[C@@H](Cc1ccccc1)C(=O)N[C@H](C(=O)N[C@@H](CC(=O)O)C(=O)N[C@@H](CO)C(=O)N[C@@H](Cc1ccc(O)cc1)C(=O)N[C@@H](CO)C(=O)N[C@@H](CCCNC(=N)N)C(=O)N[C@@H](Cc1ccc(O)cc1)C(=O)N[C@@H](CCCNC(=N)N)C(=O)N[C@@H](CCCCN)C(=O)N[C@@H](CCC(N)=O)C(=O)N[C@@H](CCSC)C(=O)N[C@@H](C)C(=O)N[C@H](C(=O)N[C@@H](CCCCN)C(=O)N[C@@H](CCCCN)C(=O)N[C@@H](Cc1ccc(O)cc1)C(=O)N[C@@H](CC(C)C)C(=O)N[C@@H](C)C(=O)N[C@@H](C)C(=O)N[C@H](C(=O)N[C@@H](CC(C)C)C(=O)NCC(=O)N[C@@H](CCCCN)C(=O)N[C@@H](CCCNC(=N)N)C(=O)N[C@@H](Cc1ccc(O)cc1)C(=O)N[C@@H](CCCCN)C(=O)N[C@@H](CCC(N)=O)C(=O)N[C@@H](CCCNC(=N)N)C(=O)N[C@H](C(=O)N[C@@H](CCCCN)C(=O)N[C@@H](CC(N)=O)C(=O)N[C@@H](CCCCN)C(N)=O)C(C)C)C(C)C)C(C)C)[C@@H](C)O`, for which the Emax in test [3] came out at 100%.

The record behind these values is ChEMBL document CHEMBL1138520, “Molecular and conformational determinants of pituitary adenylate cyclase-activating polypeptide (PACAP) for activation of the PAC1 receptor” (J Med Chem, 2009).
